Source: PubChem
TAAR1 antagonist – human TAAR1 antagonists, primary screen, Fluo-8 calcium fluorescence, CHO RD-HGA16 cells; Trace amine-associated receptor 1 (Homo sapiens), Q96RJ0; antagonist; inhibition, % at 3 µM; hit rate 1.5% among 360,000; AID 624466, 2012;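 active = inhibition above a per-plate cutoff, the mean inhibition of test compounds on that plate plus 3 SD, cut at about 49% in these data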;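 note: 0% = DMSO plus EC80 beta-PEA response and 100% = DMSO alone without agonist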
Target sequence (Q96RJ0 whole entry, looked up): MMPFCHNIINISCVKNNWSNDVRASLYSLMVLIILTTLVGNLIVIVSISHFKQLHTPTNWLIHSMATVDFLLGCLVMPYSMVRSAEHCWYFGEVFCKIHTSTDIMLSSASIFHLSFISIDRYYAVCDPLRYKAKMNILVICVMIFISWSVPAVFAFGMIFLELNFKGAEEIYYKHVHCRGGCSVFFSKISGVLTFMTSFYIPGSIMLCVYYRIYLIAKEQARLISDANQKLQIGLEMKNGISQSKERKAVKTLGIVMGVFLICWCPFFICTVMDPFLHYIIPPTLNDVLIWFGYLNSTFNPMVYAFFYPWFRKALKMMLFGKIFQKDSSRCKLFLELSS
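test system = CHO RD-HGA16 cells bearing hTAAR1 | replication = singlicate | controls = DMSO-only wells and EC80 β-PEA-stimulated wells | reagent = EC80 β-phenethylamine stimulus | read-out basis = percent inhibition of PEA-evoked calcium signal, max/basal emission ratio | schedule = seeding 17-24 h prior, 75-min 37 °C, 30-min RT dye loading | signal = kinetic Fluo-8 calcium fluorescence measurement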
OXTR agonist – human OXTR agonists, primary screen, fluorescence, CHO-OTR cells, Fluo-8 calcium; Fluo-8 calcium fluorescence; normalized: DMSO 0%, oxytocin 100%; activation, % at 3 µM; hit rate 0.32% among 320,000;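 active = activation above the mean of all tested compounds plus 3 SD, cutoff set per screening run, cut at about 20% in these data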;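 note: peak over basal fluorescence ratio from a 100 s FLIPR kinetic read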
Target sequence (P30559 whole entry, looked up): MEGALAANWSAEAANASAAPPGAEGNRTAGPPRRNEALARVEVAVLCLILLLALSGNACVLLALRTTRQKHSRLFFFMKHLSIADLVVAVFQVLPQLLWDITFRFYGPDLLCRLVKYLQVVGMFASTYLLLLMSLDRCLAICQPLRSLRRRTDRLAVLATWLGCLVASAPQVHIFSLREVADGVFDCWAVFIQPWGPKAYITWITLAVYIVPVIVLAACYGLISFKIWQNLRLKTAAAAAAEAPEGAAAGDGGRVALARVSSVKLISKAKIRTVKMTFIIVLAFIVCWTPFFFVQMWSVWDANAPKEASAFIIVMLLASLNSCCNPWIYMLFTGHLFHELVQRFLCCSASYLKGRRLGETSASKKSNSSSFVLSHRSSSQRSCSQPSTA
OXTR potentiator – human OXTR potentiators, primary screen, fluorescence, CHO-OTR cells, Fluo-8 calcium | Fluo-8 calcium fluorescence, potentiator mode; 0% = oxytocin EC15, 100% = EC100 | hit rate 0.061% among 320,000 | Oxytocin receptor (Homo sapiens), P30559 | activation, % at 3 µM;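 active = activation above that plate's cutoff, the mean activation of tested compounds plus 3 SD, cut at about 6.6% in these data, passing the limit was not always enough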;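 note: 100% uses oxytocin at 75 nM as the full agonist control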
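Material: human OTR in CHO cells. Compound: 3.0 µM, one dose. Timing: compound 6 min at room temperature before oxytocin, 100 s read. Evaluation: % activation of max/min ratio relative to oxytocin controls. Replication: single well per compound, singlicate. Signal: Fluo-8 calcium dye fluorescence.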
TAAR1 ag – human TAAR1 agonists, primary screen, Fluo-8 calcium fluorescence, CHO RD-HGA16 cells | Trace amine-associated receptor 1 (Homo sapiens), Q96RJ0 | vehicle wells 0%, saturating PEA agonist 100% | activation, % at 3 µM | hit rate 0.99% among 360,000 | AID 624467, 2012;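 active = activation above the mean activation of all test compounds in the run plus 3 SD, cut at about 38% in these data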
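Signal – calcium-sensitive Fluo-8 signal, excitation 470-495, emission 515-575 nm · System – RD-HGA16 (CHO) cells co-expressing Gα16 and hTAAR1 · Incubation – 17-24 h seeding, 75 min 37 °C dye, 30 min RT · Compound dosing – 3 µM single concentration · Repeats – no replicates (n 1)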
V1R ag counter – agonists of human V1a receptor, primary screen, counter-screen for OXTR agonist project, fluorescence, CHO-V1R cells; Vasopressin V1a receptor (Homo sapiens), P37288; Fluo-8 calcium fluorescence, agonist mode; 0% DMSO, 100% 3 nM vasopressin; activation, % at 3 µM; hit rate 0.25% among 320,000; AID 2797, 2010;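 active = activation above the mean activation of all tested compounds plus 3 SD, per screening run, cut at about 20% in these data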;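 note: signal is peak over basal fluorescence ratio across a 100 second FLIPR read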
TAAR1 ag conf – human TAAR1 agonists, retest of hits, confirmation, Fluo-8 calcium fluorescence, CHO RD-HGA16 cells; scaled: DMSO 0%, maximal phenethylamine 100%; hit rate 82% among 2,400; shares compounds with TAAR1 ag; activation, % at 3 µM;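 active = activation above a cutoff set at the run's mean compound activation plus 3 SD, cut at about 39% in these data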
Ga16 nonsel ag – nonselective calcium mobilization agonists, CHO-Ga16 cells, counter-screen for hTAAR1 agonist project, cell-based, fluorescence, CHO-Ga16 parental line. shares compounds with TAAR1 ag. Fluo-8 calcium fluorescence; normalized to maximal ATP response, DMSO zero. activation, % at 3 µM. hit rate 50% among 2,400. AID 651787, 2012;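 active = activation above the run cutoff, the mean activation over all tested wells plus 3 SD, cut at about 12% in these data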;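 note: 0% = DMSO wells and 100% = maximal ATP response on the peak over basal ratio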
TAAR1 desensitize – TAAR1 desensitization by agonist hits, confirmation, counter-screen for TAAR1 agonist project, cell-based, fluorescence, tachyphylaxis | inhibition, % at 3 µM | shares compounds with TAAR1 ag | hit rate 46% among 2,400 | CHO RD-HGA16 hTAAR1, Fluo-8 calcium, beta-PEA response inhibition;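 active = inhibition above the run cutoff, the mean inhibition of all test compounds plus 3 SD, cut at about 49% in these data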;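 note: beta-PEA stimulus applied at its EC80; loss of beta-PEA calcium signal after compound pretreatment read as receptor desensitization; 0% = DMSO with beta-PEA at EC80 and 100% = DMSO alone without agonist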
Ga16 nonsel ant – inhibition of ATP-evoked calcium response in CHO-Ga16 cells, counter-screen for TAAR1 agonist project, cell-based, fluorescence | shares compounds with TAAR1 ag | CHO-Ga16 ATP-induced calcium, Fluo-8 fluorescence | inhibition, % at 3 µM | hit rate 39% among 2,400;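 active = inhibition above the plate's mean compound inhibition plus 3 SD, computed per plate, cut at about 22% in these data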;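 note: 0% = EC80 ATP with DMSO and 100% = DMSO wells without ATP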
Starred values were filed as active, the others as inactive; x = not tested or not shown. Most compounds without a hit are left out; they make up all but 2.3% or so of the library.

SMILES	TAAR1 antagonist	OXTR agonist	OXTR potentiator	TAAR1 ag	V1R ag counter	TAAR1 ag conf	Ga16 nonsel ag	TAAR1 desensitize	Ga16 nonsel ant
NC(=O)c1cccc(Nc2nc(C(N)CCc3ccccc3)cs2)n1 (stereo not given)	1.8	x	x	3.4	x	x	x	x	x
COCCNc1ncnc2c1ncn2[C@H]1CN(CCc2ccccc2)C[C@@H](CO)O1	-22.0	x	x	46.0*	x	47.8*	0.1	13.2	6.1
CCCCc1cc(=O)oc2cc(C)cc(OCC(=O)N[C@@H](CSCc3ccccc3)C(=O)O)c12	15.1	-0.5	-3.3	59.9*	1.1	84.1*	43.7*	28.3	13.7
CCOC(=O)c1ccc(COC(=O)CNS(=O)(=O)c2ccccc2)cc1	23.0	-1.2	1.8	-0.5	-0.2	x	x	x	x
NC(=O)Nc1ccc(C(=O)OCC(=O)c2c[nH]c3ccccc23)cc1	3.5	1.2	-3.7	47.7*	-0.1	59.1*	0.5	14.9	12.9
CC(C)Oc1cc(F)ccc1-c1cc(C(=O)Nc2ccc(C(C)C)cc2)[nH]n1	27.8	x	x	-1.0	x	x	x	x	x
CC(C(=O)Nc1ccc2c(c1)OCCO2)c1ccc([N+](=O)[O-])cc1 (stereo not given)	76.5*	44.5*	-20.8	127.7*	42.8*	122.8*	85.3*	78.3*	40.4*
C=CCn1c(SCC(=O)Nc2cccc(C(=O)OC)c2)nnc1C(C)NC(=O)c1cccs1 (stereo not given)	-0.2	0.3	-4.8	7.2	-0.7	x	x	x	x
COc1cc2c(cc1OC)CN(C1CCC(C(C)(C)C)CC1)CC2 (stereo not given)	8.6	x	x	11.2	x	x	x	x	x
Cc1cc(C(C)(C)CC(C)(C)C)ccc1OCCOCC[N+](C)(C)Cc1ccccc1	75.1*	36.7*	-10.2	81.4*	21.3*	69.1*	66.2*	45.4	66.7*
COc1ccc(CC(N)c2csc(NC(=O)c3ccccc3)n2)cc1 (stereo not given)	12.9	x	x	15.4	x	x	x	x	x
O=C1CC(C(=O)Nc2ccc(Br)cc2)S/C(=N\N=C\c2ccco2)N1 (stereo not given)	-6.2	-0.9	-4.9	14.7	0.3	x	x	x	x
Cc1oc(-c2cccs2)nc1CS(=O)CC(=O)NCCc1ccccc1 (stereo not given)	-20.9	-1.5	-4.0	58.1*	0.1	73.1*	4.1	34.5	4.5
COc1ccc(Nc2nc(C(=O)N3CCc4ccccc4C3)cs2)cc1	16.0	-2.0	-11.6	23.2	-0.6	x	x	x	x
O=c1[nH]c(=S)[nH]c2nc(-c3ccccc3)cnc12	-15.3	-2.4	-0.6	-1.0	-0.2	x	x	x	x
O=C(Nc1ccncc1)c1cccc(F)c1	-0.1	-0.3	-13.9	3.1	1.1	x	x	x	x
NCCc1c(-c2ccccc2)n(-c2ccccc2)c2ccccc12	63.1*	x	x	61.2*	x	85.3*	50.6*	95.7*	34.5*
Cc1ccc(Cn2nnc3c(=O)[nH]c(C4CCCN(S(=O)(=O)c5ccc(F)cc5)C4)nc32)cc1 (stereo not given)	-9.0	0.7	-3.3	-0.4	-0.7	x	x	x	x
Cc1ccccc1Cn1c(C)c(C(=O)NCc2cccc(Cl)c2)sc1=O	13.7	x	x	7.3	x	x	x	x	x
CC(C)C[C@H](NC(=O)c1nc[nH]c1C(=O)NCCCCCNC(=O)OC(C)(C)C)C(=O)OCc1ccccc1	41.6	1.8	-9.3	11.0	2.5	x	x	x	x
NC(c1csc(NC(=O)Nc2cccc(Cl)c2)n1)c1ccccc1Cl (stereo not given)	34.3	x	x	52.1*	x	66.2*	27.3*	64.3*	46.6*
O=C(Cn1cnc2c(oc3ccccc32)c1=O)NCCc1ccccc1	x	1.0	-4.6	x	1.1	x	1.6	x	1.3
CCOc1ccc(/C=N/NC(=O)c2nnn(-c3nonc3N)c2-c2cccs2)cc1	69.8*	35.3*	-10.7	124.9*	21.7*	120.4*	91.5*	76.2*	46.0*
CC[C@]12c3[nH]c4ccc(OC)cc4c3CCN1C(=O)C(CC(=O)NCCCn1ccnc1)C[C@@H]2C(=O)N1CCN(C(=O)C2CC2)CC1 (stereo not given in full)	4.1	x	x	2.1	x	x	x	x	x
COc1ccc(C(c2nnnn2CCc2ccccc2)N2CCN(C3CCCC3)CC2)cc1 (stereo not given)	54.2*	0.7	-4.3	71.3*	1.3	85.3*	1.6	60.7*	5.6
SMILES	TAAR1 antagonist	OXTR agonist	OXTR potentiator	TAAR1 ag	V1R ag counter	TAAR1 ag conf	Ga16 nonsel ag	TAAR1 desensitize	Ga16 nonsel ant
COc1ccccc1N1CCN(CC(C)N(C(=O)C2CCCCC2)c2ccccn2)CC1 (stereo not given)	2.8	0.4	-6.0	1.6	0.1	x	x	x	x
COc1ccc(Cc2nnc(NC(=O)CSc3ccccc3)s2)cc1	50.1*	0.5	-8.2	48.9*	6.3	7.7	0.2	3.2	6.5
O=C(Nc1ccncc1)Nc1cccc(F)c1	46.0	x	x	92.4*	x	104.4*	12.1*	83.7*	17.2
CCOc1ccc(-c2c(C(=O)N/N=C/c3ccc(OC(C)C)cc3)nnn2-c2nonc2N)cc1	5.9	21.3*	8.1	116.4*	22.6*	117.6*	74.8*	46.4	36.8*
N#C/C(=C/c1ccc(N2CCCCC2)o1)C(=O)Nc1ccc(Cl)cc1	108.6*	197.2*	-10.4	312.3*	225.3*	127.3*	165.7*	95.6*	92.2*
O=C(CCc1nc(-c2ccccc2F)no1)NCCN1CCc2ccccc2C1	x	0.9	-2.1	x	1.4	x	x	x	x
CCOc1ccc(OCCC(=O)N2CCN(S(=O)(=O)c3ccc(OCC)cc3)CC2)cc1	-6.9	2.5	-6.3	2.0	8.6	x	x	x	x
Cc1nn(C)cc1C=NCCOCc1ccccc1	7.2	-0.8	-9.8	43.7*	-0.1	66.1*	3.1	11.9	-4.7
CCN(CC)CCCNC(=O)CCC(=O)NNc1nc2ccccc2c2nc(C)nn12	-2.4	-0.9	-8.3	5.5	0.7	x	x	x	x
CCN(C[C@H]1N[C@@](Cc2ccccc2)(C(=O)OC)[C@H]2C(=O)N(Cc3ccccc3)C(=O)[C@@H]12)S(=O)(=O)c1ccc(OC(F)(F)F)cc1	5.5	1.4	-7.8	0.8	1.4	x	x	x	x
O=S(=O)(CCNCCc1ccccc1)NC1CCCCC1	13.0	x	x	42.5*	x	59.8*	0.9	17.3	-1.7
